Tb MetRS inh: blocks T. brucei methionyl-tRNA synthetase activity; purified T. brucei MetRS, ATP depletion, Kinase-Glo luminescence; inhibition, % at 11.9 µM; 360,000 compounds, 0.4% hits;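 active means inhibition above a per-plate cutoff of the control wells' mean inhibition plus 3 SD, cut at about 5.5% in these data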
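Measured by: Kinase-Glo luciferase luminescence reporting remaining unconsumed ATP. Material: purified T. brucei MetRS enzyme. Doses: 11.9 µM compound single dose, 0.9% DMSO. Medium: HEPES buffer containing pyrophosphatase, BSA, spermine, DTT. Times: 15 min preincubation, 2 h reaction, all 25 °C. Reagent: methionine, ATP and bulk E. coli tRNA.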
AHR activator: activators of human aryl hydrocarbon receptor; AHR-responsive luciferase reporter cells, luminescence; activation, % at 5 µM; 320,000 compounds, 2.5% hits; AID 2796; in the data active means activation above about 47%
Target sequence (P35869 whole entry, looked up): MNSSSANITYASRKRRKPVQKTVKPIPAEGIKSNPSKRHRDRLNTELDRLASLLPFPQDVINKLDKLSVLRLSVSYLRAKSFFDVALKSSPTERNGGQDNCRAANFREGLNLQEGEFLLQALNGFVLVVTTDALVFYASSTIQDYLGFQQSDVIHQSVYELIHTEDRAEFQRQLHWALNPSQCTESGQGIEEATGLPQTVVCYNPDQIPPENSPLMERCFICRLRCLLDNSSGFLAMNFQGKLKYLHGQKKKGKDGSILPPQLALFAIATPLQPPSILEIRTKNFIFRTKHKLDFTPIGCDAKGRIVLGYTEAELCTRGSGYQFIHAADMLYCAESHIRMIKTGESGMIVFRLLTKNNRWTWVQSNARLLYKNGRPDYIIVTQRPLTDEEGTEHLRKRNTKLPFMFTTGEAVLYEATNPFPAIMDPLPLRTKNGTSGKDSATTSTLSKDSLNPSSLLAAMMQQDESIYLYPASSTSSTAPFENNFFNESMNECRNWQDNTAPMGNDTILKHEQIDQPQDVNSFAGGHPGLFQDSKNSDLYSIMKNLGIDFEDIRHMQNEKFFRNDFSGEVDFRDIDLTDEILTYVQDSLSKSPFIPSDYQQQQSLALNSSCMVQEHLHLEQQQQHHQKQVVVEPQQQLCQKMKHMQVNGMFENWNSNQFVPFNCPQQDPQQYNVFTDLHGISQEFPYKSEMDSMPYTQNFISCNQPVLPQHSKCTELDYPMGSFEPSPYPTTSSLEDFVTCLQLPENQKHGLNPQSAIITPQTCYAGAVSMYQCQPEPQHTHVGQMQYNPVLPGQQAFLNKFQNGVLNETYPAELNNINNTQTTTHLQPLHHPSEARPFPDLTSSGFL
m5-HT2A agonist: activates the mouse 5-HT2A serotonin receptor. P35363. CHO-K1 mHTR2A beta-arrestin complementation, luminescence; percent of 30 µM serotonin response. activation, % at 7.6 µM. 360,000 compounds, 0.66% hits;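 active means activation above a run cutoff, the mean activation of all tested compounds plus 3 SD, cut at about 14% in these data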
AI-2 QS modul: modulators of Vibrio harveyi AI-2 quorum sensing system; Vibrio harveyi JMH597 AI-2 luminescence/OD600 ratio, 9 h; active compounds read low; strain lacks LuxN and CqsS sensors; 0 = neutral-control median; activity change, % at 7.5 µM; 300,000 compounds, 0.4% hits; in the data active means activity change below about -75%, passing the limit was not always enough;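 further: luminescence divided by OD600 gain over 9 h not by final OD600 alone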
MsrA inhibitor: inhibits bovine methionine sulfoxide reductase A | 360,000 compounds, 0.75% hits | inhibition, % at 15.5 µM | purified bovine MsrA, absorbance read-out; in the data active means inhibition above about 4.5%
MsrA act: activators of bovine methionine sulfoxide reductase A; 360,000 compounds, 0.3% hits; activation, % at 10.6 µM; AID 602163; purified bovine MsrA, absorbance read-out; in the data active means activation above about 7.5%
Tb MetRS conf: Trypanosoma brucei MetRS inhibition confirmed | shares compounds with Tb MetRS inh | T. brucei MetRS enzyme, luminescence (ATP depletion) | inhibition, % at 11.9 µM | 1,400 compounds, 93% hits; in the data active means inhibition above about 7%
Jurkat tox: Jurkat T cell cytotoxicity for MetRS hits | shares compounds with Tb MetRS inh | Jurkat cells viability, ATP luminescence | inhibition, % at 8.3 µM | 1,400 compounds, 12% hits | AID 624413; in the data active means inhibition above about 15%
Tb MetRS inh FP: orthogonal test for Trypanosoma brucei MetRS inhibitors; shares compounds with Tb MetRS inh; purified T. brucei MetRS, fluorescence polarization; inhibition, % at 11.9 µM; 1,400 compounds, 44% hits; in the data active means inhibition above about 17%
Hits are given with their value; 0 = inactive; - = no result given. Compounds with a hit are over-represented: about 4.4% of the library has one in this group of screens.

SMILES | Tb MetRS inh | AHR activator | m5-HT2A agonist | AI-2 QS modul | MsrA inhibitor | MsrA act | Tb MetRS conf | Jurkat tox | Tb MetRS inh FP
CSc1n[nH]c(-c2cccs2)n1 | - | - | - | - | 0 | - | - | - | -
O=C(NCCc1nc2ccccc2[nH]1)c1ccc(F)cc1 | 6.4 | 0 | 0 | 0 | - | 0 | 10 | 0 | 0
O=Cc1c(Cl)nc2ccccn12 | 0 | 0 | 0 | 0 | 0 | 0 | - | - | -
Fc1cccc(Cl)c1/C=N/Nc1ccccn1 | 0 | 0 | 0 | 0 | 0 | 0 | - | - | -
O=C(NCc1ccco1)/C(=C\C=C\c1ccccc1)NC(=O)c1ccco1 | 0 | 0 | 0 | 0 | 0 | 0 | - | - | -
CC(=O)C1=C(O)CCCC1=NCc1nc2ccccc2[nH]1 | 6.2 | 0 | 0 | - | 0 | 0 | 12 | 0 | 0
O=C(N/C(=C\c1cccnc1)c1nc2ccccc2[nH]1)c1cccc(Br)c1 | 66 | 0 | 0 | 0 | 0 | 0 | 80 | 0 | 57
Cc1nc(C(F)(F)F)ccc1C(=O)Nc1ccccc1F | 0 | 0 | 0 | 0 | 0 | 0 | - | - | -
O=C(NCCc1nc2ccccc2[nH]1)c1ccc([N+](=O)[O-])cc1 | 36 | 0 | 0 | 0 | 0 | 0 | 58 | 0 | 29
O=C(c1cccc([N+](=O)[O-])c1)N1CCN(Cc2ccc3c(c2)OCO3)CC1 | 0 | 0 | 0 | 0 | 0 | 0 | - | - | -
COc1ccc(NC(=O)COC(=O)c2cc(C)oc2C)c([N+](=O)[O-])c1 | 0 | 0 | 0 | - | 0 | 0 | - | - | -
COc1ccc(NC(=O)CN(C)C(=O)c2ccc(S(=O)(=O)Nc3ccccc3C)cc2)cc1 | 0 | - | 0 | - | 0 | 0 | - | - | -
COc1ccccc1Cc1c(C(C)(C)C)nc2c(C)cc(Br)cn12 | - | - | - | - | 0 | - | - | - | -
COc1ccccc1NS(=O)(=O)c1cc(NC(=O)Nc2ccccc2)ccc1N1CCCCC1 | 6.2 | 0 | 0 | - | 0 | 0 | 11 | 0 | 17
O=C(NCCc1nc2ccccc2[nH]1)/C(=C/c1ccc2c(c1)OCO2)NC(=O)c1ccc(Cl)cc1Cl | 8.0 | 0 | 0 | 0 | 0 | 0 | 11 | 0 | 0
CCOC(=O)Cn1ccc(O)c(Cc2ccc(Cl)cc2Cl)c1=O | 23 | 0 | 0 | 0 | 0 | 0 | 38 | 0 | 0
CCOC(=O)[C@]12CCC=C1N(Cc1ccc3c(c1)OCO3)C(=O)[C@H](CC(=O)NCc1cccc(C(F)(F)F)c1)C2 | 0 | - | 0 | - | 0 | 0 | - | - | -
CCn1cnc2cc(NCc3cccc(OC)c3O)ccc21 | 18 | 0 | 0 | 0 | 0 | 0 | 36 | 0 | 0
Fc1ccc(F)c(CNc2ncnc3cc(Cl)ccc23)c1 | 7.3 | 0 | 0 | 0 | 0 | 0 | 21 | 0 | 0
O=C(O)c1ccc(CSc2nnc(COc3ccc(Cl)cc3Cl)o2)cc1 | 48 | 0 | 0 | 0 | 0 | 0 | 60 | 0 | 35
CC(C)(Oc1ccc(F)cc1)C(=O)OCC(=O)c1ccc(S(C)(=O)=O)cc1 | 0 | 0 | 0 | - | 0 | 0 | - | - | -
COC(=O)CC/C(O)=C1\C(=O)CC(C)(C)CC1=NCc1nc2ccccc2[nH]1 | 48 | 0 | 0 | 0 | 0 | 0 | 67 | 0 | 35
O=C(NCc1nc2ccccc2[nH]1)C1=C[C@H](C2CC2)C[C@H](OCc2ccc(CO)cc2)O1 | 50 | 0 | 0 | 0 | 0 | 0 | 83 | 0 | 56
O=C(COC(=O)c1ccccc1O)NC(=O)NCc1ccccc1 | 0 | - | 0 | - | 0 | 0 | - | - | -
C=CCNC(=S)N(C)[C@H]1C[C@H]2c3cc(-c4ccccc4C)ccc3CCN2C[C@H]1[C@H](C)O | - | - | - | - | 0 | - | - | - | -
SMILES | Tb MetRS inh | AHR activator | m5-HT2A agonist | AI-2 QS modul | MsrA inhibitor | MsrA act | Tb MetRS conf | Jurkat tox | Tb MetRS inh FP
CC1CCC(NC(=O)c2ccc(-n3cncn3)c([N+](=O)[O-])c2)CC1 (centres undefined) | 12 | 0 | 0 | 0 | 0 | 0 | 52 | 0 | 24
C[C@H](CO)N1C[C@H](C)[C@@H](CN(C)S(=O)(=O)c2ccc(F)cc2)Oc2ccc(NC(=O)NC3CCCCC3)cc2C1=O | 0 | 0 | 0 | - | 0 | 0 | - | - | -
COCC(=O)N(Cc1cc2cc(C)ccc2[nH]c1=O)c1cccc(C)c1C | 5.6 | 0 | 0 | - | 0 | 0 | 12 | 0 | 0
CCOc1cc(/C=C2\SC(=O)N=C2N)ccc1O | 32 | 48 | 0 | 0 | 0 | 0 | 44 | 0 | 19
O=C(CNC(=O)C1COc2ccccc2O1)N/N=C/c1ccc(O)cc1O (centres undefined) | 12 | 0 | 0 | 0 | 0 | 0 | 36 | 52 | 17
COc1ccc(C2CC(=O)C(c3ccc(C(N)=O)cc3)=CN2Cc2ccccc2)cc1 (centres undefined) | - | - | - | - | 0 | - | - | - | -
CCCN1CN(Cc2ccco2)c2nc3ccccc3n2C1 | 20 | 0 | 0 | 0 | 0 | 0 | 17 | 0 | 0
CCOC(=O)N1CCN(S(=O)(=O)c2c[nH]c(C(=O)OC)c2)CC1 | 0 | 0 | 0 | - | 0 | 0 | - | - | -
COc1ccc(CCCNC(=O)C2(C)Cc3c(-c4cccc(C(N)=O)c4)ccnc3O2)cc1 (centres undefined) | 6.6 | - | 0 | - | 0 | 0 | 0 | 49 | 0
COc1cc(N(C)C)ccc1C=c1c2ccccc2n2c1cc(-c1ccccc1)[n+]2C | 0 | - | 0 | - | 0 | 0 | - | - | -
Cc1ccc2nc(SC(C)C(=O)NCc3ccc4c(c3)OCO4)[nH]c2c1 (centres undefined) | 13 | 0 | 0 | 0 | 0 | 0 | 35 | 0 | 0
O=C1c2ccccc2C(c2nc3ccccc3[nH]2)N1c1ccccn1 (centres undefined) | 6.9 | - | 0 | - | 0 | 0 | 14 | 0 | 0
O=C(Nc1ccc(F)cc1)Nc1ccc(N2CCCC2)c(S(=O)(=O)Nc2ccccc2Cl)c1 | 11 | 0 | 0 | 0 | 0 | 0 | 27 | 67 | 44
CC(=O)CCc1ccc(OCC(O)CNCCOc2ccc(C)cc2)cc1 (centres undefined) | 0 | 0 | 0 | 0 | 0 | 0 | - | - | -
CCCCc1ccc(NC(=O)CN2C(=O)C3CCCCC3C2=O)cc1 (centres undefined) | 0 | 0 | 0 | 0 | 0 | 0 | - | - | -
O=C(CSc1nc2ccccc2[nH]1)NC1CCS(=O)(=O)C1 (centres undefined) | 9.3 | 0 | 0 | 0 | 0 | 0 | 18 | 0 | 0
CC(C)C[C@H]1CNC(=S)N1C[C@H]1CCCN1C[C@H](CC(C)C)N1C[C@H](Cc2ccc(O)cc2)N(CC2CCCCCC2)C1=S | 0 | - | 0 | - | 0 | 0 | - | - | -
Nc1nc2cc3ccccc3cc2[nH]c1=O | 6.3 | 0 | 0 | 0 | 0 | 0 | 5.8 | 0 | 0
O=C(Cc1nc2ccccc2[nH]1)c1ccc([N+](=O)[O-])cc1 | 8.0 | 0 | 0 | 0 | 0 | 0 | 5.8 | 0 | 0
COc1ccc(CNC(=O)CSc2nc3ccc(C)cc3[nH]2)cc1 | 29 | 0 | 0 | 0 | 0 | 0 | 48 | 0 | 21
